TAAR1 antag: antagonists of human TAAR1 | Q96RJ0 | CHO RD-HGA16 TAAR1, Fluo-8 calcium fluorescence, antagonist | inhibition, % at 3 µM | 360,000 tested, 1.5% active;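 active means inhibition above a per-plate cutoff, the mean inhibition of test compounds on that plate plus 3 SD, cut at about 49% in these data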
Target sequence (Q96RJ0 whole entry, looked up): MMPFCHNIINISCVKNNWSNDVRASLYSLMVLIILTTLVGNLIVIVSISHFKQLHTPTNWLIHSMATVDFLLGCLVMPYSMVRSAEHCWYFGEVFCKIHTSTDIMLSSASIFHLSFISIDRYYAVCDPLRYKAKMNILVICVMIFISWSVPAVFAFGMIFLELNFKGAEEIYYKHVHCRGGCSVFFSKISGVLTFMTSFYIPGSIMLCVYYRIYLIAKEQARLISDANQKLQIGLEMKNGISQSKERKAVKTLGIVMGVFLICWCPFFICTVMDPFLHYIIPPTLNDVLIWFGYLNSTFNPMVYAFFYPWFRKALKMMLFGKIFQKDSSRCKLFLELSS
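Test system: CHO RD-HGA16 cells bearing hTAAR1 | Reagent: β-PEA, EC80 | Compound dosing: 3 µM, single point | Schedule: Dye loading 75 min at 37 °C, then 30 min room temperature | Signal: Calcium fluorescence with Fluo-8 | Evaluation: Percent inhibition of PEA-evoked calcium signal, max/basal emission ratio | Control set: DMSO-only wells and EC80 β-PEA-stimulated wells | Repeats: Singlicate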
GPR7 antag: blocks human GPR7 receptor signaling; P48145; GPR7-expressing cells, fluorescence antagonist assay; inhibition, % at 4.4 µM; 290,000 tested, 1.1% active; in the data active means inhibition above about 16%, passing the limit was not always enough;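 further: cells stimulated with the agonist NPW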
Target sequence (P48145 whole entry, looked up): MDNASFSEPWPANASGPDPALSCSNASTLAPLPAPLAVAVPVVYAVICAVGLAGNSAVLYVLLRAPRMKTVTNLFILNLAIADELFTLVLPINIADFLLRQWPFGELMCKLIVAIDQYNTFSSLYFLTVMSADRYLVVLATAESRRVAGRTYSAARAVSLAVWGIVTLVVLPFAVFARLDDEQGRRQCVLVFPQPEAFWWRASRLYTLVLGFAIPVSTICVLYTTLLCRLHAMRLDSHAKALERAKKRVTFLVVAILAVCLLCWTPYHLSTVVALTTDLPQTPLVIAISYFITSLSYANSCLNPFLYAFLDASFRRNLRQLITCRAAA
TAAR1 agonist: agonists of human TAAR1 | 360,000 tested, 0.99% active | AID 624467 | activation, % at 3 µM | CHO RD-HGA16 TAAR1, Fluo-8 calcium fluorescence; vehicle wells 0%, saturating PEA agonist 100%;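 active means activation above the mean activation of all test compounds in the run plus 3 SD, cut at about 38% in these data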
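Assay system: CHO-derived RD-HGA16 cells with stable Gα16 and human TAAR1; timing: 17-24 h seeding, 75 min 37 °C dye, 30 min RT; read-out: % activation from peak over basal fluorescence ratio, DMSO-to-PEA scaled; measured by: kinetic Fluo-8 calcium fluorescence; benchmarks: low control DMSO, high control PEA (EC100); doses: 3 µM single concentration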
CHO parental Ca: counter-screen: ATP calcium response change in parental CHO cells; parental CHO-K1, ATP-induced calcium, Fluo-8 fluorescence; inhibition, % at 5.6 µM; 330,000 tested, 0.63% active;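 active means inhibition above that plate's mean sample inhibition plus 3 SD, cut at about 26% in these data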
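Measured by: calcium-sensitive Fluo-8 fluorescence / Test system: CHO parental line / Controls: ATP-challenged DMSO wells low, unchallenged DMSO wells high / Measure: % inhibition / Compound: single nominal dose of 5.6 µM per compound / Replicates: single well per compound, no replicates / Reagent: ATP as calcium-mobilizing challenge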
OX1R antag-1: antagonists of human orexin 1 receptor (OX1R); AID 485270; O43613; inhibition, % at 6.6 µM; OX1R-expressing cells, FRET antagonist read-out; 330,000 tested, 1.8% active; in the data active means inhibition mostly above about 38%, no sharp cut-off; inactive means mostly below about 40%
OX1R antag-2: antagonists of human orexin 1 receptor. 330,000 tested, 0.43% active. inhibition, % at 5 µM. CHO/OX1R cells, Fluo-8 calcium fluorescence, orexin A;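 active means inhibition above its plate's threshold, mean inhibition of all tested compounds on the plate plus 3 SD, cut at about 37% in these data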
Numbers stand for hits; n = inactive; x = not tested or not shown. Shown are actives, neighbours in structure and some others; about 4.6% of the full set was active somewhere.

SMILES	TAAR1 antag	GPR7 antag	TAAR1 agonist	CHO parental Ca	OX1R antag-1	OX1R antag-2
Cc1csc(-c2nc3ccccc3n2C(C)c2nc3ccccc3[nH]2)c1 (configuration not stated)	n	x	n	x	x	x
Cc1nc2ccccc2nc1SCC(=O)c1ccccc1	n	n	n	52	n	n
Cc1cc(NC(=O)CSCC(=O)Nc2ccc(Cl)c(C(F)(F)F)c2)no1	n	x	n	n	n	n
CCOc1ccc(C(=O)Nc2cc(-c3nc4ccccc4[nH]3)ccc2Cl)cc1[N+](=O)[O-]	53	n	n	n	68	n
O=C(c1ccc(Cl)c(NC2=NC3CS(=O)(=O)CC3S2)c1)N1CCN(c2ccccc2)CC1 (configuration not stated)	n	n	n	n	n	n
C=CCn1c(=O)/c(=C/c2ccc(C)o2)s/c1=C(/C#N)C(=O)c1ccccc1	n	n	n	n	n	n
O=C(CN1C2=NCCCN2c2ccccc21)c1cccc(Br)c1	n	n	n	n	n	n
c1ccc(-c2cc(-c3ccccc3)ncn2)cc1	n	x	n	n	n	n
Clc1nssc1=Nc1ccc(Br)cc1	n	n	41.9	x	x	x
CCOc1ccc(NCc2cccn2-c2nnc(N3CCC(C(=O)NCCCN4CCCCC4)CC3)s2)cc1	n	n	n	n	n	n
COc1ccc(/C=N/NC(=O)CCn2c3ccccc3c3ccccc32)cc1OC	n	n	n	n	59.4	n
O=C(Nc1ccccc1Cc1ccccc1)c1ccccc1NS(=O)(=O)c1ccc(Cl)s1	n	n	n	n	77	n
O=C(CSCc1cccc(Br)c1)N=Nc1c(O)[nH]c2ccccc12	n	n	n	n	51	n
COc1cccc(NC(=O)CCN2C(=O)c3cccc([N+](=O)[O-])c3C2=O)c1	n	n	n	n	n	n
NC(=O)COC(=O)c1cccc(NS(=O)(=O)/C=C/c2ccccc2)c1	n	n	n	n	n	n
COCc1ccc(C(=O)OC(C)C(=O)Nc2c(C)n(C)n(-c3ccccc3)c2=O)cc1 (configuration not stated)	n	x	n	n	n	n
COc1ccccc1NS(=O)(=O)c1ccc(C(=O)NCCCn2ccnc2)cc1	n	x	n	n	n	n
Cc1ccc(C(=O)N/C(=C\c2ccc(-c3ccc(Cl)cc3)o2)C(=O)NCCCN(C)C)cc1	n	27	n	n	n	n
Cc1ccc(SCC(=O)OCC(=O)N(C)CC(=O)Nc2ccc(F)cc2)cc1C	n	x	112.7	n	n	n
CCCCN(C)C(=O)CC(NS(=O)(=O)c1ccc(NC(C)=O)cc1)C(C)C (configuration not stated)	n	n	n	n	n	n
O=[N+]([O-])c1cc(Br)c(OCc2nnc(-c3ccccc3)o2)c(Br)c1	n	n	n	n	n	n
Cc1cc(C)cc(NC(=O)CSc2ccc(-c3cccs3)nn2)c1	n	n	n	n	62	n
O=C(CN1C(=O)C2C3C=CC(C3)C2C1=O)OCC(=O)c1ccc([N+](=O)[O-])cc1 (configuration not stated)	n	n	n	n	58	n
O=C(CC1S/C(=N/N=C/c2c[nH]c3ccccc23)NC1=O)Nc1ccccc1 (configuration not stated)	n	18	n	n	n	n
O=C(Cn1ncc2ccccc21)N1CCN(c2cccc(C(F)(F)F)c2)CC1	n	n	44	n	n	n
SMILES	TAAR1 antag	GPR7 antag	TAAR1 agonist	CHO parental Ca	OX1R antag-1	OX1R antag-2
COc1ccc(/C=C/C(=O)c2cc(F)ccc2OC(=O)c2ccccc2OC)cc1OC	n	17	n	x	x	x
CC1(Oc2ccc(CC#N)cc2)CCN(Cc2ccccc2OC(F)F)C1 (configuration not stated)	n	x	n	x	x	x
COc1ccc(N2CCN(C(=O)Cc3csc(NC(=O)Nc4ccccc4OC)n3)CC2)cc1	50	x	n	n	n	n
COc1ccc(NC(=O)Nc2ccc([N+](=O)[O-])cc2)cn1	n	n	n	43	n	n
CC(C)NC(=O)c1noc2cc([N+](=O)[O-])ccc12	n	n	n	n	67.2	n
COc1ccccc1NC(=O)Nc1nc(CC(=O)Nc2cccc(F)c2)cs1	n	x	n	n	n	n
COc1ccccc1N1CCN(CC(=O)Nc2c(C)n[nH]c2C)CC1	n	n	n	n	n	n
COc1ccc(C(=O)Nc2cccc3cccnc23)cc1OC	n	n	n	n	49.1	n
CC(=O)N1CCN(c2ccc(S(=O)(=O)NCCN(C(C)C)C(C)C)cc2[N+](=O)[O-])CC1	n	n	n	n	n	n
Cc1ccc(C)c(N2CCN(C(=O)CCc3nc(-c4ccccc4C(F)(F)F)no3)CC2)c1	68	x	n	n	n	n
CCn1c(SCC(=O)Nc2cccc(OC)c2)nc2ccccc2c1=O	n	n	n	x	x	x
O=S(=O)(c1cccc2nsnc12)N1CCNCC1	n	n	n	n	54.7	n
COc1cc(OC)c2c(C)cc(=O)oc2c1C(CCN1CCN(c2ccccc2)CC1)c1ccc2c(c1)OCO2 (configuration not stated)	n	x	n	n	n	n
O=C(COC(=O)C1c2ccccc2Oc2ccccc21)Nc1ccc2c(c1)OCO2	n	n	n	n	n	n
O=C(CNC(=O)c1ccc2c(c1)OCO2)N/N=C/c1cc(Br)ccc1O	n	n	n	n	48.0	n
CCC(C)NC(=O)c1cc(-c2ccc(OC)cc2)on1 (configuration not stated)	n	n	n	n	n	n
O=C(Nc1ccc(F)cc1)c1nc[nH]c1C(=O)Nc1ccccc1[N+](=O)[O-]	n	n	n	n	n	n
Cn1c2ccccc2c2c(=O)oc3ccccc3c21	n	x	n	n	61	n
CC1CCCCN1CCNC(=O)C1CCN(S(=O)(=O)c2cccc3nsnc23)CC1 (configuration not stated)	n	n	n	n	n	n
O=C(Nc1ccncc1)C1CC(=O)N(c2ccccc2)C1 (configuration not stated)	n	x	n	x	x	x
O=C(COC(=O)CNC(=O)C1CCCCC1)Nc1ccc(Cl)cn1	n	n	n	n	n	n
c1ccc(Nc2nc(-c3ccccc3)ns2)cc1	n	n	n	n	49	n
C/C(=N\Nc1cccc2cccnc12)c1ccccn1	n	n	n	n	43	n
Cc1ccc(CN2CCCN(Cc3ccc(F)cc3Cl)S2(=O)=O)cc1	n	n	n	47	n	n
O=C(NCCc1cccs1)C1CC(c2c(Cl)cccc2Cl)=NO1 (configuration not stated)	n	n	46.6	n	n	n
SMILES	TAAR1 antag	GPR7 antag	TAAR1 agonist	CHO parental Ca	OX1R antag-1	OX1R antag-2
COc1ccc(-c2noc(CCCCC(=O)N3CCN(c4cc(C)ccc4C)CC3)n2)cc1	n	x	n	74	38	75
COc1ccc(NC(=O)Nc2cccc(C(F)(F)F)c2)cn1	n	n	n	41	n	47
CC(Cc1cccs1)NC(=S)Nc1ccc(Cl)cc1 (configuration not stated)	n	n	n	n	60	n
O=C(Oc1cccc(Nc2ncnc3ccccc23)c1)c1ccccc1Cl	74	n	n	71	95	53
Cn1c(SCc2cccc([N+](=O)[O-])c2)nc2ccccc2c1=O	n	x	n	35.8	54.0	67.7
CCOC(=O)c1cccc(OCC(O)CNCCOc2ccccc2F)c1 (configuration not stated)	n	n	n	n	n	n
